In paper PMC6863055 (Dalton transactions (Cambridge, England : 2003), 2019):
Read-outs that look alike come from different tables or passages of the source. Marks after values point to notes of the source that are not given here.

Columns and labels:
[1] = ref [51], [52]; cited from earlier work
[2] = Formation constants with Mg2+; type: binding; conditions: Mg^2+; I=0.15 M NaCl, T=298 K
Procedure, shortened: (§1)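 Complexes were studied by direct pH-potentiometric titration at 1:1 and 2:1 metal-to-ligand ratios, with 150–200 data pairs and 1 min equilibration per point. With metal in excess, titration continued until precipitate appeared (pH 7–9). Samples were at 25 °C, 0.15 M NaCl, under N2, with a calibrated electrode and [H+] corrected by the Irving method.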

[3] = Cu^2+, cited from earlier work; for log β [ML]/[M][L]: I=0.5 M, NaNO3, ref [57]
[4] = Zn^2+, cited from earlier work
[5] = Protonation constants by pH-potentiometric titration; type: physicochemical
Procedure, shortened: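 Test compound (2.28 mM) titrated directly with standardized NaOH over pH 1.80–12.00. Samples were 6.00 mL, thermostatted at 25 °C, held at 0.15 M NaCl, stirred under N2. The electrode was calibrated with KH-phthalate (pH 4.005) and borax (pH 9.177) buffers. [H+] was obtained by the Irving method (pKw 13.820). Protonation constants come from fitting the pH-potentiometric data.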

[6] = Metabolic stability in mouse hepatocytes; type: in vitro ADME
Procedure, shortened: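 Murine hepatocytes (1×10^6/mL) incubated with test compound (2 µM final, DMSO stock) for 0–240 min at 37 °C, 5% CO2. Reactions were quenched with two volumes of acetonitrile containing 0.15% formic acid and tolbutamide internal standard, then analysed by LC-MS/MS. % remaining is relative to T0. Half-life = 0.693/slope of ln % remaining versus time; CLint was taken from the slope of ln peak-area ratio versus time.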

[7] = Formation constants with Cu2+; type: binding; conditions: Cu^2+, I=0.15 M NaCl, T=298 K
[8] = Metabolic stability in mouse liver microsomes; type: in vitro ADME; conditions: murine liver microsomes
Procedure, shortened: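 Male ICR/CD-1 mouse liver microsomes (0.25 mg) in 50 mM Tris pH 7.5 with test compound at 2 µM final (DMSO stock). Incubated at 37 °C with shaking and an NADPH-regenerating system (NADP, glucose-6-phosphate, G6P dehydrogenase). Time points were quenched with acetonitrile, 0.2% formic acid and tolbutamide internal standard; the T0 sample was quenched before compound or cofactors were added. Parent was measured by LC-MS/MS (223.1→180.1). Half-life = 0.693/slope of ln % remaining versus time.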

[9] = Formation constants with Zn2+; type: binding; conditions: Zn^2+; I=0.15 M NaCl, T=298 K
Procedure, shortened: as §1

[10] = Formation constants with Ca2+; type: binding; conditions: Ca^2+; I=0.15 M NaCl, T=298 K
Procedure, shortened: as §1

FRDA cells = conditions: at 125 nM; toxicity induced by BSO in FRDA cells; ref [5]; cited from earlier work
[11] = Ca^2+, I=0.1 M, NaNO3, ref [54], cited from earlier work
[12] = I=0.15 M, NaClO4; ref [45]; cited from earlier work
[13] = Mg^2+; I=0.5 M, KNO3; ref [53]; cited from earlier work

Oc1cccnc1 [3-pyridol]
acidity constant of aromatic -OH functionality [1]: 8.72

Oc1ccncc1 [4-pyridol]
acidity constant of aromatic -OH functionality [1]: 11.09

c1cc2nc(c1)CNCCNCCNC2 [L1, 3,6,9,15-tetraazabicyclo[9.3.1]penta-deca-1(15),11,13-triene]
log β [ML]/[M][L] [2]: 4.04(2) | log β [ML]/[M][L][OH^−] ([3]; previously described by others, ref [47], [57], [58], [62]): 7.48^c | log β [ML]/[M][L] ([4]; I=0.5 M, KNO3, ref [47]): 14.40^f | log β [ML]/[M][L][OH^−] ([4]; I=0.5 M, KNO3, ref [47]): 8.50^f | log K1^H (protonation constant) ([5]; I=0.15 M NaCl, T=298 K): 11.37 (1) | log K2^H (protonation constant) ([5]; I=0.15 M NaCl, T=298 K): 8.22(5) | ∑ log KN-donors ([5]; I=0.15 M NaCl, T=298 K): 21.20 | log K3^H (protonation constant) ([5]; I=0.15 M NaCl, T=298 K, for L2 and L3 the pyridol -OH): 1.61(5)

Oc1cc2nc(c1)CNCCNCCNC2 [L2, 3,6,9,15-tetraazabicyclo[9.3.1]penta-deca-1(15),11,13-trien-13-ol]
calculated Clint ([6]; murine hepatocytes): < 0.02 µL/min/million cells | clearance classification ([6]; murine hepatocytes): low clearance | half-life ([6]; murine hepatocytes 1×10^6/mL, 2 µM, 0–240 min): greater than 240 min | % depleted over the time course of the experiment ([6]; murine hepatocytes, 0–240 min): 2–9% | log β [MHL]/[M][L][H^+] [7]: 25.79(3) | log β [ML]/[M][L] [7]: 19.16(11) | log β [ML]/[M][L][OH^−] [7]: 8.55(13) | log β [MH2L]/[M][L][H^+]^2 ([7]; determined by direct UV-vis titration): 28.38(5)^a | log β [MHL]/[M][L][H^+] [2]: 13.53(2) | log β [ML]/[M][L] [2]: 4.96(1) | isoelectric point (pI) [5]: 10.31 | log K1^H (protonation constant) ([5]; I=0.15 M NaCl, T=298 K): 11.56(3) | log K2^H (protonation constant) ([5]; I=0.15 M NaCl, T=298 K): 9.05(5) | log K4^H (protonation constant) ([5]; I=0.15 M NaCl, T=298 K): 1.68(5) | ∑ log KN-donors ([5]; I=0.15 M NaCl, T=298 K): 22.29 | fraction of [H2(L2)]^+ species in solution ([5]; at biological pH): 97% | % of molecule retained at termination of the experiment ([8]; NADPH regenerating system, 2 µM): 65% | in vitro half-life ([8]; NADPH regenerating system, 2 µM, substrate depletion): greater than 120 min | clearance classification ([8]; Phase I): low-moderate clearance | log β [MH2L]/[M][L][H^+]^2 [9]: 25.72(7) | log β [MHL]/[M][L][H^+] [9]: 23.02(3) | log β [ML]/[M][L] [9]: 17.18(7) | log β [ML]/[M][L][OH^−] [9]: 8.92(9) | log β [MHL]/[M][L][H^+] [10]: 13.66(5) | quenching of radical based toxicity (FRDA cells): 100%

C1CNCCNCCNCCN1 [cyclen]
log β [ML]/[M][L] [11]: 3.12 | log β [ML]/[M][L] ([11]; listed as Cyclen): 3.12^b | log β [ML]/[M][L] [3]: 23.3 | log β [ML]/[M][L] ([3]; listed as Cyclen): 23.3^d | log β [ML]/[M][L] ([4]; ref [58]): 16.2^e | log K1^H (protonation constant) [12]: 10.66 | log K2^H (protonation constant) [12]: 9.69 | log K3^H (protonation constant) [12]: 1.41 | ∑ log KN-donors [12]: 21.76 | log β [ML]/[M][L] [13]: 2.25^a
